Data reported in ChEMBL document CHEMBL4513216, “Probing the Open Global Health Chemical Diversity Library for Multistage-Active Starting Points for Next-Generation Antimalarials” (ACS Infect Dis, 2020).

Assay: Toxicity liver stage against HepG2, at 10uM
Format: cell-based
Parameters: test concentration 10 uM, cell line HepG2-A16-CD81EGFP
Conditions: human, HepG2-A16-CD81EGFP cells; read-out: INHIBITION
In short: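 Uninfected HepG2-A16-CD81EGFP cells, 3 × 10^3 per well, 1536-well, plated on prespotted compound at 10 μM final, parasite-free screening media added to match infected plates; puromycin 10 μM positive, DMSO 0.5% negative; run in parallel with 48 h PbLuc assay at 37 °C, 5% CO2; viability by CellTiter-Glo luminescence, normalized to controls.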

Structure (SMILES)	cytotoxicity at 10 µM [%]
CN(Cc1ccccc1CN1CCCC1)C(=O)c1c(O)cccc1O	-5.84
O=C(C1CCC1)N1CCN(Cc2ccccc2F)[C@H]2CS(=O)(=O)C[C@H]21	0.15
CCCOc1ccc(CCC(=O)Nc2nonc2C)cc1	-7.24
Cc1occc1C(=O)N1Cc2nccn2CC(CN2CCCC2)C1 (stereo not given)	-105
CNC(=O)N1CCC2(CC1)c1ncc(C)n1CCN2C	5.22
O=C1OCCN1CC(=O)N1C[C@@H]2CC[C@H]1CN(C(=O)c1cccnc1)C2	11.6
O=C(COCCc1ccccc1)N1CCCC(n2cncn2)C1 (stereo not given)	-27.8
COc1c(C2CCCN2C(=O)c2ccnn2C)c(C)nn1C (stereo not given)	2.55
CCc1cnc(C)nc1N(C)CCCc1cnn(C)c1	-10
O=C(Cn1cc(C(=O)O)ccc1=O)NCc1ccc(F)cc1Cl	-0.581
COc1ccc(Br)cc1CCC(=O)N1CCCC(O)C1 (stereo not given)	5.66
CCn1cnnc1CNC(=O)N(C)Cc1ccc(Cl)cc1Cl	-17.7
NC(=O)CN1CCC(c2noc3cc(F)ccc23)CC1	5.47
CCc1nnc(CN2CCOC(Cn3cc(C)cn3)C2)o1 (stereo not given)	-6.59
CCn1ncnc1C(C)NC(=O)C1CCN(C2CCCCC2)CC1 (stereo not given)	-149
O=C1OCCN1CCSc1nnnn1C1CCOCC1	-48.4
COc1cccc(OCCCc2cc(C#N)ccn2)c1	-9.72
CCC(C)C(=O)NCc1cccc(OCCN(C)C2CCOCC2)c1 (stereo not given)	-0.114
O=c1ccc(-n2ccnc2)nn1CCNS(=O)(=O)c1ccccc1Cl	-0.947
Cc1cc(C)n(CC2CCCN2CCC(=O)Nc2cc(C)on2)n1 (stereo not given)	1.44
O=C1NC(C(=O)NCc2cccnc2Oc2ccc(F)c(F)c2)CO1 (stereo not given)	-0.115
O=C(Cc1ccccc1F)N1CCCCC1c1ccn2ccnc2n1 (stereo not given)	-3.83

Structure (SMILES)	cytotoxicity at 10 µM [%]
O=C(c1ccc2occc2c1)N1CCC(C(=O)O)(n2cccn2)CC1	-0.657
CCc1ccc(C2CCCCCN2Cc2nc(CCOC)no2)o1 (stereo not given)	1.15
CN(CCO)C[C@@H]1CN(C(=O)c2c(F)cccc2Cl)C[C@@H]1CO	-9
Cc1ccc(-c2cc(C(=O)NC(C)C(=O)N3CCCCC3)on2)cc1 (stereo not given)	-7.17
CC(C)=CCN1C[C@@H]2CC[C@H]1CN(C(=O)c1ccc3c(c1)OCO3)C2	-0.988
CCc1ccc(NC(=O)c2cnc(N3CCN(C)CC3)nc2C)cc1	-15
CNC(=O)c1ccc(=O)n(Cc2csc(N(C)C(C)=O)n2)c1	0.138
COc1cc(N2C[C@H]3OCC[C@H]3[C@H](C(=O)NC3CC3)C2)ncn1	-8.83
CCc1nnc2ccc(NCC3(N4CCCCC4)CCOCC3)nn12	-8.39
CCc1ccc(OCC(O)CN2CCN(S(C)(=O)=O)CC2)cc1 (stereo not given)	7.07
Cc1oncc1C(=O)N1CC[C@H]2[C@@H]1CCC(=O)N2CC1CC1	6.42
O=C(c1cc(=O)c(OCc2ccccc2)co1)N1CCSCC1	-0.295
Cc1nc(CN2CCO[C@H]3CN(C(=O)c4cscn4)C[C@H]32)cs1	-128
FC1(F)CCN(Cc2cccnc2)CC12CCN(c1ccccc1)C2 (stereo not given)	-84.5
Cc1noc(C)c1CNCC1CNc2ccnn2C1 (stereo not given)	-2.72
OC(COc1ccc(F)cc1)CN1CCC(Cn2cccn2)CC1 (stereo not given)	-9.07
CCN1C[C@H]2CCN(C(=O)NC3CCCC3)CC[C@H]2S1(=O)=O	-3.52
CCNC(=O)N1CCC(OC)c2ccccc2N(CC(=O)NC)C(=O)C1 (stereo not given)	5.5
CCn1cnc(NC(=O)NCC2CCS(=O)(=O)CC2)n1	5.08
O=C(CCCc1ccccn1)NCC(O)c1c(F)cccc1F (stereo not given)	-7.85
CC(C)CN1C[C@H]2N(c3ncccn3)CCC[C@@]2(C(=O)NCC2CC2)C1	-94.6
O=C1N(Cc2cccc(F)c2F)CCCC1(O)CNCc1ccccc1 (stereo not given)	-9.45

Structure (SMILES)	cytotoxicity at 10 µM [%]
O=c1[nH]ccc2cc(-c3cc(O)cc(CCC4CCCCN4)c3)ccc12 (stereo not given)	1.81
COCCN(C)c1cnn(C)c(=O)c1Br	1.09
CC(C)NC(=O)N1CCC(n2ccc(C(F)(F)F)n2)CC1	3.02
CCc1ccc(OCC(O)CN2CCN(CCO)CC2)cc1 (stereo not given)	-11.9
CC(C)c1noc(CNc2cccc(-c3nnnn3C)c2)n1	-5.47
CN(C)C(=O)N1C[C@@H]2CC[C@H]1CN(C1Cc3ccccc3C1)C2	-0.581
CC(C)C(CNC(=O)NCc1cc[nH]n1)N1CCOCC1 (stereo not given)	-7.48
Cn1ccnc1C(=O)N1CCC2(CCN2c2ncccn2)C1 (stereo not given)	-0.736
Cc1nc(C2CCCN2Cc2cc(Cl)c3c(c2)OCCCO3)no1 (stereo not given)	10.3
COc1cccc(CNCc2cccc(Cl)c2)c1O	1.29
CCn1ccnc1C1CCN(C(=O)C(O)c2ccc(OC)cc2)CC1 (stereo not given)	0.171
Cc1cc(C(=O)N2CCCC2c2noc(C)n2)[nH]n1 (stereo not given)	-18.7
O=C(COCCOc1ccccc1)N1CCCC(n2ccnc2)C1 (stereo not given)	-19.6
CCN(CC)Cc1ccc(C(=O)N2CCCC2Cn2cccn2)cc1 (stereo not given)	-10.7
O=C(c1ccncc1F)N1CCN(CC2CC2)c2ncccc2C1	6.48
Cc1oc(-c2ccsc2)nc1CNC(C)Cn1cccn1 (stereo not given)	-9.81
Cc1cc(C)c2ncn(CCC(C)O)c(=O)c2c1 (stereo not given)	2.1
O=C(NC[C@H]1C[C@@H]2CCN1C[C@@H]2CN1CCCC1)c1ccco1	-3.84
O=C1CC2(CCN(S(=O)(=O)c3cccs3)C2)CN1c1cccc(F)c1 (stereo not given)	-1.51
O=C(O)[C@]12CCCN(Cc3ccco3)C[C@H]1CN(c1ncccn1)C2	7.34
Cc1ncsc1CN1C[C@@H]2CC[C@H]1CN(Cc1ccccc1)C2	-14.1
O=C(c1cncc(F)c1)N1CCC(c2ncc[nH]2)CC1	-1.39

Structure (SMILES)	cytotoxicity at 10 µM [%]
Cc1cc(C(=O)N(C)Cc2nc(-c3ccccn3)no2)c(C)o1	2.84
COc1cccc2ccc(CN3CCN(c4ncccc4C)CC3)nc12	-5.21
COCC(=O)Nc1ccc(Oc2ccsc2C(=O)O)cc1	8.12
CC1(C)CN(C(=O)CCc2nc(-c3ccncc3)no2)CCO1	-3.16
CC[C@H]1CN2CC[C@H]1C[C@@H]2CNCc1ccc(OC(F)(F)F)cc1	-0.785
CC(C)(C)c1cn2c(n1)C(CNCc1ccccn1)CCC2 (stereo not given)	-9.5
O=C1CC(NCc2cnc(-c3cccs3)nc2)CN1c1ccccc1 (stereo not given)	1.58
Cc1noc(C)c1-c1cc(CCC2CN(C(=O)C(C)C)CCO2)ncn1 (stereo not given)	4.16
Cc1ccc(NC2CCN(C(=O)c3ccoc3C)CC2)nn1	-12.7
O=c1n(CCSCc2ccccc2Cl)nc2ccccn12	-7.68
O=C(CNCC1CCCN1c1cccnn1)NCCc1cccs1 (stereo not given)	-6.84
CNC(=O)[C@@H]1[C@@H](c2ccccc2)CN2CCN(Cc3cccs3)C[C@H]12	11
Cc1ccc(C(=O)Nc2ccc(N(C)C)nc2)n1C	-9.38
CCc1cc(N2CCCC(c3noc(CC)n3)C2)ncn1 (stereo not given)	9.74
O=C1CC2(CCN(C(=O)Cc3cc4c(cc3Cl)OCCO4)C2)C(=O)N1 (stereo not given)	12.7
COCCC(=O)N1C[C@H]2CN(Cc3cccc(C)c3)C(=O)[C@H]2C1	2.05
CC(C)(C)CN1CCC(c2nccnc2Nc2cnccn2)CC1	-4.98
NCC1(c2cccc(C(F)(F)F)c2)CCCC1	-5.7
Cc1noc(C)c1CCC(=O)N1CCn2cccc2C1C (stereo not given)	-0.376
Cn1ncc2c1C(COCC1CC1)CN(Cc1nccs1)C2 (stereo not given)	4.49
Cc1ccc(C(=O)N2C[C@@H]3C[C@@H](c4nnc(C5CC5)o4)O[C@@H]3C2)s1	-133
Cc1csc(N2CCN(CC(=O)Nc3cc(C)nn3C)CC2C)n1 (stereo not given)	-10.2

Structure (SMILES)	cytotoxicity at 10 µM [%]
C1CN(Cc2noc(C3CC3)n2)CCN(Cc2nnc(C3CC3)o2)C1	-10.9
CCOCCNC(=O)Nc1ccc(OCc2noc(C3CC3)n2)cc1	6.48
COCC(NC(=O)c1cn(-c2cccc(Cl)c2F)nn1)C1CC1 (stereo not given)	11.1
Cn1ccnc1CNC(=O)c1cncc(C2CCNCC2)n1	1.81
COc1c(CNCC(=O)N2CCN(C)CC2)c(C(C)C)nn1C	7.45
CCc1nc(C)ncc1C(=O)N1CCOC(c2nc(C)n[nH]2)C1 (stereo not given)	-7.88
O=C(C1SCCc2sccc21)N1CCC(O)CC1 (stereo not given)	-7.38
CC(C)NC(=O)N1CCC2(CC(=O)N(c3ccsc3)C2)C1 (stereo not given)	-7.99
COCC(=O)N1CCC2(CCC2NC(=O)c2ccn(C)c2)CC1 (stereo not given)	-76.4
O=C(Nc1nc[nH]n1)c1cc(-c2ccc(F)cc2)n[nH]1	-5.4
COc1cc2[nH]c(=O)c(CN3CCC[C@H]3CO)cc2c(OC)c1OC	-10.7
COCCCN1CCCC12CCN(c1ncccn1)CC2	2.87
CN(C)c1cc(C2CCCN(S(=O)(=O)c3cn[nH]c3)C2)ccn1 (stereo not given)	-0.24
CCC(=O)N1CCC2(CC1)C(c1cccnc1)CC(=O)N2CCOC (stereo not given)	-94.1
C[C@H]1C[C@@H]2CCN(C(=O)c3cccn3C)C[C@H]2O1	10.1
Cc1ccsc1CN(Cc1ccccn1)CC(C)C	-13.4
CC(C)N1Cc2cccc(NCC(=O)N(C)C)c2C1	6.05
O=C1CCCN1Cc1ncn2c1CN(C(=O)NC1CCCCC1)CCC2	-150
CS(=O)(=O)N[C@@H]1COC[C@@H]2CN(Cc3ccoc3)C[C@@H]21	-4.85
O=C(NCc1ccc(F)cc1)N1CCN(CC(O)C2CC2)CC1 (stereo not given)	8.88
COCc1nc(N(C)C)ncc1C(=O)NC(C)c1ccccc1 (stereo not given)	6.03
CCOC(=O)C1CN(C(=O)C2CCOCC2)Cc2ncn(CC)c21 (stereo not given)	5.65
